Data set [1] deals with Trypanosoma cruzi. The data set can be described thus: Antitrypanosomal activity against Trypanosoma cruzi MHOM/Pe/2011/Arequipa DTU 5 epimastigotes assessed as reduction in mitochondrial membrane potential at IC25 after 72 hrs by Rho123 staining based flow cytometry relative to control. Type of data set: functional. Set-up: scale not given: the % may be the effect or the level left. The procedure, abridged: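 Arequipa epimastigotes were exposed at IC25 for 72 h, then labelled with Rhodamine 123 and analysed by flow cytometry. Result is % alteration in mitochondrial membrane potential versus untreated control.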
(In general: In flow cytometry, cells or beads pass a laser one at a time.)

Data set [2] has as its system Mus musculus. Nature of the data set: Nephrotoxicity in Balb/c mouse infected with Trypanosoma cruzi MHOM/Pe/2011/Arequipa DTU 5 trypamastigotes assessed as decrease in urea level in serum at […], po once daily for 5 consecutive days starting from day 75 post infection measured on day 81 post infection by biochemical analysis relative to control. More on the design: scale not given: the % may be the effect or the level left. Type of data set: toxicity, organism-based. The conditions noted are these: in vivo.

Data set [3] relates to Mus musculus. The data set can be described thus: Cardiotoxicity in Balb/c mouse infected with Trypanosoma cruzi MHOM/Pe/2011/Arequipa DTU 5 trypamastigotes assessed as change in ratio of creatine kinase in muscle to brain at 100 mg/kg, po once daily for 5 consecutive days starting from day 10 post infection measured on day 16 post infection by biochemical analysis relative to control. The conditions noted are these: in vivo. The class given is toxicity, organism-based.

Data set [4] concerns Mus musculus. The data set can be described thus: Nephrotoxicity in Balb/c mouse infected with Trypanosoma cruzi MHOM/Pe/2011/Arequipa DTU 5 trypamastigotes assessed as decrease in urea level in serum at […], po once daily for 5 consecutive days starting from day 10 post infection measured on day 16 post infection by biochemical analysis relative to control. The class given is toxicity, organism-based. More on the design: scale not given: the % may be the effect or the level left. The conditions noted are these: in vivo.

The test system of data set [5] is Mus musculus. Nature of the data set: Nephrotoxicity in Balb/c mouse infected with Trypanosoma cruzi MHOM/Pe/2011/Arequipa DTU 5 trypamastigotes assessed as decrease in uric acid level in serum at […], po once daily for 5 consecutive days starting from day 75 post infection measured on day 81 post infection by biochemical analysis relative to control. Type of data set: toxicity, organism-based. Set-up: scale not given: the % may be the effect or the level left. The conditions noted are these: in vivo.

Data set [6] has as its system Trypanosoma cruzi. The data set can be described thus: Antitrypanosomal activity against Trypanosoma cruzi MHOM/Pe/2011/Arequipa DTU 5 epimastigotes assessed as effect on parasite glycolytic pathway by measuring L-alanine excretion at IC25 after 72 hrs by 1H NMR method. The class given is functional, organism-based. The procedure, abridged:
(§1)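 Arequipa epimastigotes exposed at IC25 for 72 h alongside an untreated control. Excreted catabolites were analysed by 1H NMR, and each peak is reported as % variation versus the control. Three separate determinations.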

The subject of data set [7] is Mus musculus. The data set can be described thus: Nephrotoxicity in Balb/c mouse infected with Trypanosoma cruzi MHOM/Pe/2011/Arequipa DTU 5 trypamastigotes assessed as decrease in uric acid level in serum at […], po once daily for 5 consecutive days starting from day 10 post infection measured on day 16 post infection by biochemical analysis relative to control. The class given is toxicity, organism-based. Set-up: scale not given: the % may be the effect or the level left. The note with it: in vivo.

Data set [8] deals with Mus musculus. The data set can be described thus: Nephrotoxicity in Balb/c mouse infected with Trypanosoma cruzi MHOM/Pe/2011/Arequipa DTU 5 trypamastigotes assessed as change in urea level in serum at […], po once daily for 5 consecutive days starting from day 10 post infection measured on day 127 post infection by biochemical analysis relative to control. The note with it: in vivo. Type of data set: toxicity, organism-based.

The test system of data set [9] is Trypanosoma cruzi. The data set can be described thus: Antitrypanosomal activity against Trypanosoma cruzi MHOM/Pe/2011/Arequipa DTU 5 epimastigotes assessed as effect on parasite glycolytic pathway by measuring acetate excretion at IC25 after 72 hrs by 1H NMR method. Type of data set: functional, organism-based. In outline:
as §1

The subject of data set [10] is Trypanosoma cruzi. The data set can be described thus: Antitrypanosomal activity against Trypanosoma cruzi MHOM/Pe/2011/Arequipa DTU 5 epimastigotes assessed as effect on parasite glycolytic pathway by measuring D-lactate excretion at IC25 after 72 hrs by 1H NMR method. Type of data set: functional, organism-based. In outline:
as §1

Data set [11] deals with Mus musculus. The data set can be described thus: Nephrotoxicity in Balb/c mouse infected with Trypanosoma cruzi MHOM/Pe/2011/Arequipa DTU 5 trypamastigotes assessed as change in uric acid level in serum at […], po once daily for 5 consecutive days starting from day 10 post infection measured on day 127 post infection by biochemical analysis relative to control. The class given is toxicity, organism-based. The conditions noted are these: in vivo.

Data set [12] relates to Mus musculus. Nature of the data set: Hepatotoxicity in Balb/c mouse infected with Trypanosoma cruzi MHOM/Pe/2011/Arequipa DTU 5 trypamastigotes assessed as decrease in ratio of serum AST to GOT level at […], po once daily for 5 consecutive days starting from day 75 post infection measured on day 127 post infection by biochemical analysis relative to control. The class given is toxicity, organism-based. Set-up: scale not given: the % may be the effect or the level left. The note with it: in vivo.

The test system of data set [13] is Mus musculus. Nature of the data set: Hepatotoxicity in Balb/c mouse infected with Trypanosoma cruzi MHOM/Pe/2011/Arequipa DTU 5 trypamastigotes assessed as decrease in ratio of serum ALT to GPT level at […], po once daily for 5 consecutive days starting from day 10 post infection measured on day 16 post infection by biochemical analysis relative to control. The class given is toxicity, organism-based. Set-up: scale not given: the % may be the effect or the level left. The conditions noted are these: in vivo.

The test system of data set [14] is Mus musculus. Nature of the data set: Hepatotoxicity in Balb/c mouse infected with Trypanosoma cruzi MHOM/Pe/2011/Arequipa DTU 5 trypamastigotes assessed as decrease in ratio of serum AST to GOT level at […], po once daily for 5 consecutive days starting from day 10 post infection measured on day 127 post infection by biochemical analysis relative to control. The note with it: in vivo. Type of data set: toxicity, organism-based. More on the design: scale not given: the % may be the effect or the level left.

For data set [15], the system named is Mus musculus. The data set can be described thus: Hepatotoxicity in Balb/c mouse infected with Trypanosoma cruzi MHOM/Pe/2011/Arequipa DTU 5 trypamastigotes assessed as decrease in ratio of serum ALT to GPT level at […], po once daily for 5 consecutive days starting from day 75 post infection measured on day 127 post infection by biochemical analysis relative to control. The conditions noted are these: in vivo. The class given is toxicity, organism-based. Set-up: scale not given: the % may be the effect or the level left.

The test system of data set [16] is Mus musculus. The data set can be described thus: Hepatotoxicity in Balb/c mouse infected with Trypanosoma cruzi MHOM/Pe/2011/Arequipa DTU 5 trypamastigotes assessed as decrease in total bilirubin level at […], po once daily for 5 consecutive days starting from day 10 post infection measured on day 16 post infection by biochemical analysis relative to control. Type of data set: toxicity, organism-based. More on the design: scale not given: the % may be the effect or the level left. The note with it: in vivo.

The subject of data set [17] is Mus musculus. Nature of the data set: Hepatotoxicity in Balb/c mouse infected with Trypanosoma cruzi MHOM/Pe/2011/Arequipa DTU 5 trypamastigotes assessed as decrease in ratio of serum ALT to GPT level at […], po once daily for 5 consecutive days starting from day 75 post infection measured on day 81 post infection by biochemical analysis relative to control. The class given is toxicity, organism-based. Set-up: scale not given: the % may be the effect or the level left. The note with it: in vivo.

In data set [18] the test system is Mus musculus. Nature of the data set: Hepatotoxicity in Balb/c mouse infected with Trypanosoma cruzi MHOM/Pe/2011/Arequipa DTU 5 trypamastigotes assessed as decrease in total bilirubin level at […], po once daily for 5 consecutive days starting from day 75 post infection measured on day 81 post infection by biochemical analysis relative to control. Type of data set: toxicity, organism-based. More on the design: scale not given: the % may be the effect or the level left. The conditions noted are these: in vivo.

The test system of data set [19] is Mus musculus. The data set can be described thus: Nephrotoxicity in Balb/c mouse infected with Trypanosoma cruzi MHOM/Pe/2011/Arequipa DTU 5 trypamastigotes assessed as change in uric acid level in serum at […], po once daily for 5 consecutive days starting from day 75 post infection measured on day 127 post infection by biochemical analysis relative to control. The conditions noted are these: in vivo. The class given is toxicity, organism-based.

Data set [20] deals with Mus musculus. The data set can be described thus: Hepatotoxicity in Balb/c mouse infected with Trypanosoma cruzi MHOM/Pe/2011/Arequipa DTU 5 trypamastigotes assessed as decrease in alkaline phosphatase level at […], po once daily for 5 consecutive days starting from day 10 post infection measured on day 16 post infection by biochemical analysis relative to control. The conditions noted are these: in vivo. Set-up: scale not given: the % may be the effect or the level left. The class given is toxicity, organism-based.

Data set [21] concerns Mus musculus. Nature of the data set: Hepatotoxicity in Balb/c mouse infected with Trypanosoma cruzi MHOM/Pe/2011/Arequipa DTU 5 trypamastigotes assessed as decrease in ratio of serum AST to GOT level at […], po once daily for 5 consecutive days starting from day 75 post infection measured on day 81 post infection by biochemical analysis relative to control. The class given is toxicity, organism-based. More on the design: scale not given: the % may be the effect or the level left. The conditions noted are these: in vivo.

The test system of data set [22] is Mus musculus. The data set can be described thus: Hepatotoxicity in Balb/c mouse infected with Trypanosoma cruzi MHOM/Pe/2011/Arequipa DTU 5 trypamastigotes assessed as decrease in ratio of serum AST to GOT level at […], po once daily for 5 consecutive days starting from day 10 post infection measured on day 16 post infection by biochemical analysis relative to control. More on the design: scale not given: the % may be the effect or the level left. The note with it: in vivo. The class given is toxicity, organism-based.

This is an account of results in ChEMBL document CHEMBL4118256, “Second Generation of Mannich Base-Type Derivatives with in Vivo Activity against Trypanosoma cruzi” (J Med Chem, 2018).

SMILES strings stand for the structures. Active and inactive are the calls of the source. The calls are words filed in the database; no cut-off is given here. Some results are limits rather than exact numbers.

Regarding `O=C(Cn1ccnc1[N+](=O)[O-])NCc1ccccc1` [BENZNIDAZOLE], the Activity in [1] is 35.4%.
As for `COc1ccc(C(=O)CCN2CCN(c3ccc([N+](=O)[O-])cc3)CC2)cc1`, the Activity result in data set [2] is reported as “<= 10%”; in data set [3], under 10%; in data set [4], “<= 20%”; in data set [5], “<= 30%”; in data set [7], “<= 20%”; in data set [8], under 10%. The Activity in data set [1] is 76.3%; in [11], under 10%. Also, the result in data set [6], in data set [9] and in [10] was inactive.
With `COc1ccc(C(=O)CCN2CCN(c3ccc(Cl)cc3)CC2)cc1`, the Activity result in [12] was “<= 20%”; in [13] it was “<= 20%”; in data set [2] it was “<= 30%”; in data set [14], “<= 10%”; in data set [4], “<= 30%”; in [5] it was “<= 30%”. For the same compound, the Activity entry in data set [7] is given as “<= 30%”; in data set [15], “<= 10%”; in data set [8], under 10%; in data set [16], “<= 10%”; in data set [17], “<= 30%”; in data set [18], “<= 20%”. Further, the Activity in data set [19] is under 10%; in data set [1], 27.4%; in [20] it was “<= 10%”; in data set [11], under 10%; in [21], “<= 20%”; in data set [22], “<= 20%”. Besides, the outcome in [6], in data set [9] and in [10] was inactive.
Regarding `COc1ccc(C(=O)CCN2CCN(c3ccc(F)cc3)CC2)cc1`, the Activity entry is listed as “<= 20%” in data set [12]; “<= 30%” in data set [13]; under 10% in data set [3]; “<= 10%” in [14]; “<= 10%” in [15]; “<= 10%” in data set [16]. The Activity entry in data set [17] is recorded as “<= 30%”; in data set [18], “<= 10%”; in [19], under 10%; in data set [1] it was 25.6%; in [20] it was “<= 20%”; in [21], “<= 10%”. For the same compound, in data set [22], the Activity result is reported as “<= 30%”.
